Laboratory results published in ChEMBL document CHEMBL1148632, “Discovery of a novel family of SARS-CoV protease inhibitors by virtual screening and 3D-QSAR studies” (J Med Chem, 2006).

The compounds below were run against Replicase polyprotein 1a (Severe acute respiratory syndrome-related coronavirus, UniProt P0C6U8) (assay: Inhibition of SARS coronavirus 3C-like protease). Conditions: read-out: -Log IC50 (converted).
Summary of the method: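 Recombinant SARS-CoV 3CLpro (pET32Xa/LIC construct) at 50 nM with 6 µM fluorogenic peptide Dabcyl-KTSAVLQ-SGFRKME-Edans in 20 mM Bis-Tris pH 7.0 at 25 °C. Cleavage read as fluorescence increase (ex 355, em 538 nm). Initial velocities plotted against inhibitor concentration; IC50 fitted with A[I] = A[0]×(1 − [I]/([I]+IC50)).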
Work on `Cc1nc(SCC(=O)Nc2ccc([N+](=O)[O-])cc2)nc(O)c1C` yielded an IC50 of over 1000 µM.

Same assay, conditions: read-out: IC50
`COc1ccc(NC(=O)CSc2nc(O)cc(-c3ccccc3)n2)cc1OC` gave an IC50 of 45 µM. `O=C(CSc1nccc(-c2csc(-c3ccccc3)n2)n1)Nc1cc(Cl)cc(Cl)c1` gave an IC50 of 3 µM. `COc1cccc(-c2nc(SCC(=O)Nc3ccc(C(C)=O)cc3)[nH]c(=O)c2C#N)c1` gave an IC50 of 60 µM. `Cc1cc(C(F)(F)F)nc(SCC(=O)Nc2ccc(Cl)cc2F)n1` was tested, and the IC50 was 500 µM. Compound `Cc1nc(SCC(=O)Nc2ccc([N+](=O)[O-])cc2)nc(O)c1C` has an IC50 of over 1000 µM. `COc1cccc(-c2nc(SCC(=O)Nc3ccc([N+](=O)[O-])cc3)[nH]c(=O)c2C#N)c1` showed an IC50 of 300 µM. Compound `CCCCc1ccc(NC(=O)CSc2nc(O)c(C#N)c(C3CCCCC3)n2)c(C)c1` has an IC50 of 200 µM. Work on `Cn1nc(-c2ccc(-c3ccnc(SCC(=O)Nc4ccc(Cl)cc4)n3)s2)cc1C(F)(F)F` yielded an IC50 of 10 µM. Compound `CCOC(=O)c1cnc(SCC(=O)Nc2ccc([N+](=O)[O-])cc2)nc1N` has an IC50 of 250 µM. `CC(C)c1ccc(NC(=O)CSc2nccc(-c3csc(COc4ccccc4Cl)n3)n2)cc1` was tested, and the IC50 was 200 µM. Compound `COc1ccc(-c2ccnc(SCC(=O)Nc3ccc(C(C)C)cc3)n2)cc1` has an IC50 of 400 µM. Work on `COC(OC)c1cc(O)nc(SCC(=O)Nc2ccc(C(F)(F)F)cc2)n1` yielded an IC50 of 200 µM. `Cc1cc(O)nc(SCC(=O)Nc2cc(Cl)ccc2Oc2ccccc2)n1` showed an IC50 of 100 µM. With `O=C(CSc1nccc(-c2cc(-c3ccccc3Cl)no2)n1)Nc1ccc(Cl)cc1` the IC50 was 15 µM. Compound `N#Cc1c(-c2ccccc2)nc(SCC(=O)Nc2cccc(C(F)(F)F)c2)[nH]c1=O` has an IC50 of 200 µM. With `O=C(CSc1nccc(-c2cc(-c3ccc(Cl)cc3Cl)no2)n1)Nc1ccc(C(F)(F)F)cc1` the IC50 was 15 µM. In the case of `Cc1cc(O)nc(SCC(=O)Nc2ccc(Oc3ccc(Cl)cc3)cc2)n1`, the IC50 is reported as 200 µM. Compound `CC(C)(C)c1ccc(NC(=O)CSc2nc(C3CCCCC3)c(C#N)c(=O)[nH]2)cc1` has an IC50 of 350 µM. `CC(C)c1ccc(NC(=O)CSc2nccc(-c3cccs3)n2)cc1` showed an IC50 of 40 µM. `CCCc1cc(O)nc(SCC(=O)Nc2ccc(Cl)cc2)n1` gave an IC50 of 30 µM. `CCOc1ccc(N2C(=O)CC(Sc3nc(C)cc(C)n3)C2=O)cc1` (centres undefined) gave an IC50 of 300 µM. In the case of `CCC(Sc1nc(O)c(C#N)c(-c2cccc(OC)c2)n1)C(=O)Nc1ccc(C(C)=O)cc1` (centres undefined), the IC50 is reported as 60 µM. Work on `CC(Sc1nc(-c2ccccc2)c(C#N)c(=O)[nH]1)C(=O)Nc1ccc(Cl)cc1` (centres undefined) yielded an IC50 of 300 µM. Compound `O=C(CSc1nccc(-c2cc(-c3ccccc3)no2)n1)Nc1ccc(Cl)cc1` has an IC50 of 15 µM. `CSc1sc(-c2nc(C)cs2)c(C)c1-c1ccnc(SCC(=O)Nc2ccccc2Cl)n1` gave an IC50 of 12 µM. `CSc1sc(-c2nc(C)cs2)c(C)c1-c1ccnc(SCC(=O)Nc2ccc(Cl)cc2)n1` was tested, and the IC50 was 11 µM. `COc1cccc(-c2nc(SCC(=O)Nc3ccc(S(N)(=O)=O)cc3)[nH]c(=O)c2C#N)c1` gave an IC50 of 40 µM. Work on `Cc1nc(-c2nc(-c3ccnc(SCC(=O)Nc4ccc(Cl)cc4)n3)cs2)cs1` yielded an IC50 of 14 µM.
